Only some compounds are listed: those with a hit (about 2.1% of all), similar ones and a draw of the others.
PP1 counter: blocks human PP1-alpha phosphatase, a PP5 counter-screen | P62136 | purified PP1alpha, OMFP fluorescence | inhibition, % at 6.7 µM | actives 0.9% (n = 320,000);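 active = inhibition above the mean inhibition of all tested compounds plus 3 SD, computed separately for each screening campaign, cut at about 15% in these data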
Target sequence (P62136 whole entry, looked up): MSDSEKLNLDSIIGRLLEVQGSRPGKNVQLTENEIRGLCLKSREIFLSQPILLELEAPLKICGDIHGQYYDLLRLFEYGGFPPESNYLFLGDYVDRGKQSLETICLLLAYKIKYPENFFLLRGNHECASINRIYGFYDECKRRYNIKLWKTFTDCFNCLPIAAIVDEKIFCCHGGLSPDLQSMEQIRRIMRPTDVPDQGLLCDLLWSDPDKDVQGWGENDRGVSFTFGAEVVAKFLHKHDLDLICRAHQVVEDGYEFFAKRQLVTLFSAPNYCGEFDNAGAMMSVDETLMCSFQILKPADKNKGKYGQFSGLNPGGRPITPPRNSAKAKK
GSTO1 inh: GSTO1 inhibition, counter-screen for RBBP9 inhibitors; inhibition, % at 5.96 µM; recombinant GSTO1, activity-based probe fluorescence polarization; actives 1.1% (n = 300,000);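 active = inhibition above the campaign mean inhibition plus 3 SD, cut at about 35% in these data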
Apaf1 inhib: human Apaf-1 inhibition | reconstituted apoptosome caspase-3 activity, DEVD-Rh110 fluorescence | inhibition, % at 20 µM | actives 0.71% (n = 330,000) | AID 489030; active = inhibition of at least 40% at 20 µM
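Assay system – apoptosome proteins · Medium – Hepes buffer, pH 7.5 · Also added – cytochrome c with DEVD-Rh110 · Timing – 30 min compound preincubation, 50 min activation, room temperature · Detection – Rh110 fluorescence, excitation 480 nm, emission 540 nm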
TDP2 absorb: TDP2 (human) inhibition, absorbance primary screen. inhibition, % at 12.8 µM. O95551. recombinant TDP2, T5PNP hydrolysis, p-nitrophenol absorbance 415 nm. actives 0.34% (n = 370,000);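 active = inhibition above the mean of all tested compounds plus 3 SD, set per campaign, cut at about 25% in these data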
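Assay system: Recombinant human TDP2 | Quantity: 120 nM TDP2 per well | Incubation: 2 h at 37 °C | Signal: Epi absorbance | Evaluation: Percent inhibition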
PP5 primary: PP5 (human) phosphatase inhibition; purified PP5c, OMFP substrate fluorescence; P53041; actives 0.18% (n = 320,000); inhibition, % at 6.7 µM;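 active = inhibition above the campaign's mean inhibition across all tested compounds plus 3 SD, cut at about 9.5% in these data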
TDP2 inh conf: confirmation of human TDP2 inhibitors | actives 22% (n = 1,100) | inhibition, % at 12.8 µM | shares compounds with TDP2 absorb | recombinant human TDP2, absorbance read-out; in the data active = inhibition above about 25%
Large screens that a line does not name were inactive (follow-up assays come after a bar, where shown).

COc1cc(/C=C/C(=O)OCC(=O)Nc2cc(C)on2)ccc1OCC#N	TDP2 absorb 26.2 (no result: PP1 counter, GSTO1 inh, PP5 primary) | TDP2 inh conf inactive
O=C(C1CCC1)N1CCc2cc(S(=O)(=O)C3CCN(Cc4ccc(F)cc4)CC3)ccc21	none (no result: PP1 counter, GSTO1 inh, Apaf1 inhib, PP5 primary)
Cc1cc(C)c(OCCOCCN2CCN(C)CC2)c(Cl)c1	TDP2 absorb 28.9 | TDP2 inh conf inactive
Cc1nn(-c2ccccc2)c(N)c1C1(O)C(=O)Nc2ccc([N+](=O)[O-])cc21 (centres undefined)	TDP2 absorb 32.8 | TDP2 inh conf inactive
O=C(Nc1c(-c2ccc3c(c2)OCO3)[nH][nH]c1=O)c1ccc2c(c1)OCO2	TDP2 absorb 47.7 (no result: PP1 counter, GSTO1 inh, Apaf1 inhib, PP5 primary) | TDP2 inh conf 67.2
O=C(Nc1c(-c2ccc(Cl)cc2)[nH][nH]c1=O)c1ccc(Br)cc1	TDP2 absorb 37.7 (no result: PP1 counter, GSTO1 inh, Apaf1 inhib, PP5 primary) | TDP2 inh conf inactive
CCOc1ccc(NC(=O)Nc2ccc3nsnc3c2)cc1	none
Cc1ccc(C(=O)NCCONC(=O)c2ccc(C)cc2)cc1	TDP2 absorb 25.3 | TDP2 inh conf inactive
Cc1ccc(CN2CCN(c3ccccc3)CC2)o1	TDP2 absorb 25.5 | TDP2 inh conf inactive
CC1=NN(c2ccccc2)C(=O)C1C(=O)c1cc([N+](=O)[O-])cc([N+](=O)[O-])c1 (centres undefined)	TDP2 absorb 46.7 | TDP2 inh conf inactive
Brc1cc2c(cc1CN1CCc3ccccc3C1)OCO2	TDP2 absorb 26.2 | TDP2 inh conf inactive
CS(=O)(=O)Nc1ccc(-c2cn3cccnc3n2)cc1	TDP2 absorb 26.3 | TDP2 inh conf inactive
O=C(O)c1nnn(-c2ccc(F)cc2F)c1-c1ccccc1	none
Cc1c(O)ccc2c(CC(=O)N[C@@H](Cc3ccc(O)cc3)C(=O)O)cc(=O)oc12	TDP2 absorb 31.2 (no result: PP1 counter, GSTO1 inh, PP5 primary) | TDP2 inh conf inactive
O=C(Cc1ccccc1)NN1C(=O)/C(=C/c2ccc(C(=O)O)cc2)SC1=S	TDP2 absorb 26.2 | TDP2 inh conf inactive
CCC[C@@H](/C=C/C(=O)OC(C)(C)C)Sc1ccc(OC)cc1	none (no result: PP1 counter, GSTO1 inh, Apaf1 inhib, PP5 primary)
Cc1ccc(NC(=O)Nc2ccccc2C(=O)NCc2ccccc2)cc1	none
O=C(Nc1ccc(Cl)cc1)Nc1ccccc1C(=O)N1CCCC1	none (no result: PP1 counter, GSTO1 inh, Apaf1 inhib, PP5 primary)
O=C(Nc1c(-c2ccccc2)[nH][nH]c1=O)c1cccc(C(F)(F)F)c1	TDP2 absorb 26.4 (no result: PP1 counter, GSTO1 inh, Apaf1 inhib, PP5 primary) | TDP2 inh conf inactive
COc1cccc(C(C(=O)NC(C)(C)C)N(Cc2ccc(C)cc2)C(=O)CCC(=O)Nc2cc(C)on2)c1OC (centres undefined)	TDP2 absorb 31.2 | TDP2 inh conf inactive
O=C(OCC(=O)N1N=C(c2ccc(Cl)cc2)CC1c1ccco1)c1ccco1 (centres undefined)	none
CCC[C@H]1[C@@H](NCc2ccccc2)CC[C@@]23CCCN2C(=O)CCC[C@@H]13	none (no result: PP1 counter, GSTO1 inh, Apaf1 inhib, PP5 primary)
COc1cc(F)ccc1-c1csc(C(C)(NC(C)=O)c2ccccc2)n1 (centres undefined)	none (no result: PP1 counter, GSTO1 inh, Apaf1 inhib, PP5 primary)
O=C(Nc1c(-c2ccccc2)[nH][nH]c1=O)c1ccccc1	TDP2 absorb 34.8 (no result: PP1 counter, GSTO1 inh, Apaf1 inhib, PP5 primary) | TDP2 inh conf inactive
CC(=O)Nc1ccc(N/C=C/C(=O)c2ccco2)cc1	none
C=CCc1c(C)nc(SC)nc1Nc1ccc(C(C)=O)cc1	none
Cn1c(NCCc2ccccc2)cc(=O)n(C)c1=O	none
C=CCN=C1NC(c2ccc(Cl)cc2)C(C(=O)OC)=C(C)N1Cc1ccccc1C(F)(F)F (centres undefined)	none (no result: PP1 counter, GSTO1 inh, Apaf1 inhib, PP5 primary)
N=c1c2c(-c3ccccc3)c(-c3ccccc3)oc2ncn1CCCN1CCOCC1	none
Cc1cc(C)c(C#N)c(N2CCN(c3ccc(F)cc3)CC2)n1	TDP2 absorb 35.7 | TDP2 inh conf inactive
Cc1ccc(N(C(=O)CNC(=O)c2ccco2)C(C(=O)NC2CCCCC2)c2cccnc2)cc1C (centres undefined)	none
Nc1nc2c(s1)CCc1ccccc1-2	TDP2 absorb 30.2 | TDP2 inh conf inactive
Cc1ccc(-c2cn3cccnc3n2)cc1	none
CS(=O)(=O)c1cccc(C(=O)Nc2cccc(-c3nc4ccccc4[nH]3)c2)c1	TDP2 absorb 25.4 | TDP2 inh conf inactive

Screens from PubChem BioAssay.
